Measurements reported in ChEMBL document CHEMBL1154183, “Structure-based optimization of potent and selective inhibitors of the tyrosine kinase erythropoietin producing human hepatocellular carcinoma receptor B4 (EphB4)” (J Med Chem, 2009).
One block for each molecule: values may come before it.

Experiments:
[1] = biological target: Insulin receptor (Homo sapiens) (UniProt P06213); test: Inhibition of histidine-tagged IR assessed as remaining enzyme activity at 1 uM relative to DMSO
[2] = biological target: Serine/threonine-protein kinase Nek11 (Homo sapiens) (UniProt Q8NG66); test: Binding affinity to NEK11 assessed as percentage of kinase remaining bound to the bead at 1 uM by T7 phage display based binding assay
Sequence of Serine/threonine-protein kinase Nek11 (Homo sapiens) (Q8NG66 whole entry, the tested form may be a part): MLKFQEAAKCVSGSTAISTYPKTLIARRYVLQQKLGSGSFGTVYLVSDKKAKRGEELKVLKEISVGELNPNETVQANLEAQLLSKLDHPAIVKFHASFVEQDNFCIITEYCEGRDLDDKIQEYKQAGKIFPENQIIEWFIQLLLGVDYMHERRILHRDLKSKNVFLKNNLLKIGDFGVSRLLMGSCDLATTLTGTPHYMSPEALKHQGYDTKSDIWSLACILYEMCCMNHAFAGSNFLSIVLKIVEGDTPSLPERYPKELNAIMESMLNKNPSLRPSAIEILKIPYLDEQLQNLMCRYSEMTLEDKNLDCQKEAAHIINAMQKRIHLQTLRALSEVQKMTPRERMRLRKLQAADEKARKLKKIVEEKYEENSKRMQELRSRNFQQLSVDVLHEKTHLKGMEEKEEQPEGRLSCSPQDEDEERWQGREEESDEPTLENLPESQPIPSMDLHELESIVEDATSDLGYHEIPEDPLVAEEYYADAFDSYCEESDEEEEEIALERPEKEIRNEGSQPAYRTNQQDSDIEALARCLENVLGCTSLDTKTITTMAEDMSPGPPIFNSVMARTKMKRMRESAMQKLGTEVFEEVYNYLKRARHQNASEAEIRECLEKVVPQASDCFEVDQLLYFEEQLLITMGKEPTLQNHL
Procedure, shortened: (§1)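 Competition binding assay run by a contract lab. Each kinase was expressed as a fusion to T7 phage, full-length for small kinases and catalytic domain for large ones. Phage were mixed with an immobilized known kinase inhibitor on streptavidin magnetic beads and with test compound at a single 1 μM. Kinase/phage still bound to the beads was quantified by qPCR and expressed as % of DMSO control.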

[3] = biological target: Serine/threonine-protein kinase 32A (Homo sapiens) (UniProt Q8WU08); test: Binding affinity to YANK1 assessed as percentage of kinase remaining bound to the bead at 1 uM by T7 phage display based binding assay; procedure, shortened: as §1
[4] = biological target: Dual specificity protein kinase TTK (Homo sapiens) (UniProt P33981); test: Inhibition of TTK assessed as remaining enzyme activity at 1 uM relative to DMSO
[5] = biological target: Epidermal growth factor receptor (Homo sapiens) (UniProt P00533); test: Binding affinity to EGFR assessed as percentage of kinase remaining bound to the bead at 1 uM by T7 phage display based binding assay
Procedure, shortened: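 Kinases expressed as T7 phage fusions (full-length for small kinases, catalytic domain for large). Phage mixed with an immobilized known kinase inhibitor on streptavidin magnetic beads plus test compound at a single 1 μM concentration. Ligand displacement from the ATP site was read by quantitative PCR as % kinase/phage still bead-bound versus DMSO control. Human kinases.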

[6] = biological target: Ephrin type-A receptor 6 (Homo sapiens) (UniProt Q9UF33); test: Binding affinity to EPHA6 assessed as percentage of kinase remaining bound to the bead at 1 uM by T7 phage display based binding assay; procedure, shortened: as §1
[7] = biological target: Cyclin-G-associated kinase (Homo sapiens) (UniProt O14976); test: Binding affinity to GAK assessed as percentage of kinase remaining bound to the bead at 1 uM by T7 phage display based binding assay; procedure, shortened: as §1
[8] = biological target: MAP/microtubule affinity-regulating kinase 3 (Homo sapiens) (UniProt P27448); test: Inhibition of MARK3 assessed as remaining enzyme activity at 1 uM relative to DMSO
Procedure, shortened: (§2)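 Radiometric kinase assay run robotically at room temperature for 30 min, linear in time and enzyme. Conditions: 10 mM magnesium acetate, [γ-33P]ATP (800 cpm/pmol) at 5, 20 or 50 μM per kinase, at or below its ATP Km. Started with MgATP and stopped with orthophosphoric acid, then spotted on P81 filters. Reported as mean % activity of duplicates versus DMSO controls.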

[9] = biological target: Serine/threonine-protein kinase BRSK2 (Homo sapiens) (UniProt Q8IWQ3); test: Inhibition of BRSK2 assessed as remaining enzyme activity at 1 uM relative to DMSO
Sequence of Serine/threonine-protein kinase BRSK2 (Homo sapiens) (Q8IWQ3 whole entry): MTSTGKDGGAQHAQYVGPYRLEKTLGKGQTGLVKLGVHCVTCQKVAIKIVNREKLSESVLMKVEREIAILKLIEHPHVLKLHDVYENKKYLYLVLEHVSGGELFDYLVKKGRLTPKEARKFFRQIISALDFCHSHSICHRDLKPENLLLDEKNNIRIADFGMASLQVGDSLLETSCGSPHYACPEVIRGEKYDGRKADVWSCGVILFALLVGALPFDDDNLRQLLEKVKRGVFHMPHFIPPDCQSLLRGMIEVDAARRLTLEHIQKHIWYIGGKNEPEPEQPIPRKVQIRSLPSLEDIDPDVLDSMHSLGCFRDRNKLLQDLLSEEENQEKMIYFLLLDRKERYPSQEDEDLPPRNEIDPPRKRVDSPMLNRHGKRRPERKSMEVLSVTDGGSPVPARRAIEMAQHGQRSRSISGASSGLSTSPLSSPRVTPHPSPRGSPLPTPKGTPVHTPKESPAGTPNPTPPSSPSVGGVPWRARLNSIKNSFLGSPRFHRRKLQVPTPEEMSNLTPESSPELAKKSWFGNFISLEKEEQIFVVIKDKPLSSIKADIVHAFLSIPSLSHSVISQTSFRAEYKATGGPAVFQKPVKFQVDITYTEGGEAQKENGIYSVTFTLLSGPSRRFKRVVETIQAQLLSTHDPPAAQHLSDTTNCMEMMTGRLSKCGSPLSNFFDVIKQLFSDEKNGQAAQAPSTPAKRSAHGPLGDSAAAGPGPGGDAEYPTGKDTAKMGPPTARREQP
Procedure, shortened: (§3)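 Panel assay run robotically at room temperature for 30 min with 10 mM magnesium acetate and [γ-33P]ATP (800 cpm/pmol) at 5, 20 or 50 μM, chosen per kinase to be at or below its ATP Km. Reactions were started with MgATP, stopped with orthophosphoric acid and spotted on P81 filters. Activity is the mean of duplicates at a single inhibitor concentration, as % of DMSO control.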

[10] = biological target: Dual specificity tyrosine-phosphorylation-regulated kinase 2 (Homo sapiens) (UniProt Q92630); test: Inhibition of DYRK2 assessed as remaining enzyme activity at 1 uM relative to DMSO; procedure, shortened: as §2
Sequence of Dual specificity tyrosine-phosphorylation-regulated kinase 2 (Homo sapiens) (Q92630 whole entry): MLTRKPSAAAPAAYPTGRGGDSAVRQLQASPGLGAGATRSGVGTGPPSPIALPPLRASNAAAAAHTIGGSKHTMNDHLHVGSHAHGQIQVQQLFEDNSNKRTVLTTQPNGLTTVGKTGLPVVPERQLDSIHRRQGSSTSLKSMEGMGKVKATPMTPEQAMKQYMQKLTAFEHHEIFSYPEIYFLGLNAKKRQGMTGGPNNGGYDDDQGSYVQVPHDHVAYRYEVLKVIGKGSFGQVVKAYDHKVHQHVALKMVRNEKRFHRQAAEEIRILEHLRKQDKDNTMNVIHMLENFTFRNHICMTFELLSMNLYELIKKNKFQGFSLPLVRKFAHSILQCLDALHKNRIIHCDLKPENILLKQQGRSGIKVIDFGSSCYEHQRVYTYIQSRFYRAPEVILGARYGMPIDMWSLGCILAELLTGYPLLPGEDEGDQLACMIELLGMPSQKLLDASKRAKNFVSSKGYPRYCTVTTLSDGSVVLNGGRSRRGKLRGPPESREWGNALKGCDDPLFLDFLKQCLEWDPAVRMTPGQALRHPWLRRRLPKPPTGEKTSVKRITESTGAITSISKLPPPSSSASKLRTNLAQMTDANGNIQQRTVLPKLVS

[11] = biological target: Dual specificity tyrosine-phosphorylation-regulated kinase 3 (Homo sapiens) (UniProt O43781); test: Inhibition of DYRK3 assessed as remaining enzyme activity at 1 uM relative to DMSO; procedure, shortened: as §2
Sequence of Dual specificity tyrosine-phosphorylation-regulated kinase 3 (Homo sapiens) (O43781 whole entry): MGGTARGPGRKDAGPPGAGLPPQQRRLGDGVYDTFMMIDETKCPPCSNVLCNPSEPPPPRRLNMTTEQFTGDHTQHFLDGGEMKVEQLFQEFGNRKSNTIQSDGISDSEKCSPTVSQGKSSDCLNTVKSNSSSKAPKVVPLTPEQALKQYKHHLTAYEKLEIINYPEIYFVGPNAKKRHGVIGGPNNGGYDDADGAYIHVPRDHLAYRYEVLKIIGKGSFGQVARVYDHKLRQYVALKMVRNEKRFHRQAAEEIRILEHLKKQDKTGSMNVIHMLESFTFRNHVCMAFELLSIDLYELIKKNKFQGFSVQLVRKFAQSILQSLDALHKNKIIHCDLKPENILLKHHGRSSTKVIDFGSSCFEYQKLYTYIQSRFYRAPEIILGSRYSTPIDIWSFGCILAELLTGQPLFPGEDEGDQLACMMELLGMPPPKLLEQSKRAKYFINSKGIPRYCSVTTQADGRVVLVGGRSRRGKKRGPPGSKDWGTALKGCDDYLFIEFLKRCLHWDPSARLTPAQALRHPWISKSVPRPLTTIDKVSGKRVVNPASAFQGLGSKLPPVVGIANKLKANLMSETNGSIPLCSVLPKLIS

[12] = biological target: Serine/threonine-protein kinase Nek6 (Homo sapiens) (UniProt Q9HC98); test: Inhibition of NEK6 assessed as remaining enzyme activity at 1 uM relative to DMSO
Sequence of Serine/threonine-protein kinase Nek6 (Homo sapiens) (Q9HC98 whole entry): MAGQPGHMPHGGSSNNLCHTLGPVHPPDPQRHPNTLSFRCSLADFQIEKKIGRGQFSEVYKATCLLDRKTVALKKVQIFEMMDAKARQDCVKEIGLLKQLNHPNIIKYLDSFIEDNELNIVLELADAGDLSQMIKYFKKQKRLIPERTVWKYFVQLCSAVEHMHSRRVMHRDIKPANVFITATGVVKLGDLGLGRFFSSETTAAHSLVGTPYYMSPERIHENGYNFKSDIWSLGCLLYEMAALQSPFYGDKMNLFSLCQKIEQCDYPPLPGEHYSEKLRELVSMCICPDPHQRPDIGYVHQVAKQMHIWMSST
Procedure, shortened: (§4)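 Radiometric kinase assay run robotically at room temperature for 30 min. Contained 10 mM magnesium acetate and [γ-33P]ATP (800 cpm/pmol) at 5, 20 or 50 μM, chosen per kinase to be at or below its ATP Km. Reactions were started with MgATP, stopped with orthophosphoric acid and spotted onto P81 filters. Result is mean % activity of duplicates at one inhibitor concentration versus DMSO control.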

[13] = biological target: Serine/threonine-protein kinase 26 (Homo sapiens) (UniProt Q9P289); test: Inhibition of MST4 assessed as remaining enzyme activity at 1 uM relative to DMSO; procedure, shortened: as §4
Sequence of Serine/threonine-protein kinase 26 (Homo sapiens) (Q9P289 2-416 limits assumed): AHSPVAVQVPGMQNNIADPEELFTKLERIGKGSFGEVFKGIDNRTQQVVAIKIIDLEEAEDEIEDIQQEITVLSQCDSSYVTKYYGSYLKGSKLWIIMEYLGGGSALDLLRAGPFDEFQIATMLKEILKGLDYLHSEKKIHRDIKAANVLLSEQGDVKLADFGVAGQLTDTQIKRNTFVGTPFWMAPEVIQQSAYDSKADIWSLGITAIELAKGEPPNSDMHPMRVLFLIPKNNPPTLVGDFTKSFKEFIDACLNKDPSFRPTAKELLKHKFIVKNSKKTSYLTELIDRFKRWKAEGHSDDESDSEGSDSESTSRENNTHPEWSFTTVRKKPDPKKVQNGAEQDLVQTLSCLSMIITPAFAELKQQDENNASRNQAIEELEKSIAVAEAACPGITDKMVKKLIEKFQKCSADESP

[14] = biological target: Protein kinase C alpha type (Homo sapiens) (UniProt P17252); test: Inhibition of PKCalpha assessed as remaining enzyme activity at 1 uM relative to DMSO
[15] = biological target: MAP kinase-interacting serine/threonine-protein kinase 1 (Homo sapiens) (UniProt Q9BUB5); test: Inhibition of MNK1 assessed as remaining enzyme activity at 1 uM relative to DMSO; procedure, shortened: as §4
[16] = biological target: Mitogen-activated protein kinase 9 (Homo sapiens) (UniProt P45984); test: Inhibition of JNK2 assessed as remaining enzyme activity at 3 uM relative to DMSO
Sequence of Mitogen-activated protein kinase 9 (Homo sapiens) (P45984 whole entry, looked up): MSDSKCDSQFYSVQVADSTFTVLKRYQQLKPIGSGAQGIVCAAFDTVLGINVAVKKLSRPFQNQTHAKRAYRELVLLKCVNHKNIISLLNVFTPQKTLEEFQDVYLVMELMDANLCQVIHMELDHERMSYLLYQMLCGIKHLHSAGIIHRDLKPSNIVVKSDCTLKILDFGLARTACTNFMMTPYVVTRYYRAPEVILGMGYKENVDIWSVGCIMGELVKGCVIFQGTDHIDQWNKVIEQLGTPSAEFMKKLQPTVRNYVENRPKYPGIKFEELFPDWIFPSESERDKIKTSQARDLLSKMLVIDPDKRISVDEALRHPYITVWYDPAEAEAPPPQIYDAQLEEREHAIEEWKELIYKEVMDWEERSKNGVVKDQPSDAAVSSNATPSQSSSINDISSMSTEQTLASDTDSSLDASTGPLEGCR
Procedure, shortened: (§5)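 Dundee kinase panel, radiometric: [γ-33P]ATP (800 cpm/pmol) at 5, 20 or 50 μM, at or below each kinase's ATP Km; 10 mM magnesium acetate; robotic, room temperature, 30 min. Reactions started with MgATP, stopped with orthophosphoric acid, spotted onto P81 filters. Inhibitor tested at a single concentration; mean % activity of duplicates relative to DMSO control.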

[17] = Inhibition of PHK assessed as remaining enzyme activity at 3 uM relative to DMSO; procedure, shortened: as §4
[18] = biological target: Cyclin-dependent kinase 2 (Homo sapiens) (UniProt P24941); test: Inhibition of CDK2 assessed as remaining enzyme activity at 3 uM relative to DMSO; procedure, shortened: as §5
[19] = biological target: Serine/threonine-protein kinase BRSK2 (Homo sapiens) (UniProt Q8IWQ3); test: Inhibition of BRSK2 assessed as remaining enzyme activity at 3 uM relative to DMSO; procedure, shortened: as §3
[20] = biological target: Dual specificity tyrosine-phosphorylation-regulated kinase 3 (Homo sapiens) (UniProt O43781); test: Inhibition of DYRK3 assessed as remaining enzyme activity at 3 uM relative to DMSO; procedure, shortened: as §5
[21] = biological target: Serine/threonine-protein kinase 3 (Homo sapiens) (UniProt Q13188); test: Inhibition of MST2 assessed as remaining enzyme activity at 3 uM relative to DMSO; procedure, shortened: as §4
Sequence of Serine/threonine-protein kinase 3 (Homo sapiens) (Q13188 whole entry): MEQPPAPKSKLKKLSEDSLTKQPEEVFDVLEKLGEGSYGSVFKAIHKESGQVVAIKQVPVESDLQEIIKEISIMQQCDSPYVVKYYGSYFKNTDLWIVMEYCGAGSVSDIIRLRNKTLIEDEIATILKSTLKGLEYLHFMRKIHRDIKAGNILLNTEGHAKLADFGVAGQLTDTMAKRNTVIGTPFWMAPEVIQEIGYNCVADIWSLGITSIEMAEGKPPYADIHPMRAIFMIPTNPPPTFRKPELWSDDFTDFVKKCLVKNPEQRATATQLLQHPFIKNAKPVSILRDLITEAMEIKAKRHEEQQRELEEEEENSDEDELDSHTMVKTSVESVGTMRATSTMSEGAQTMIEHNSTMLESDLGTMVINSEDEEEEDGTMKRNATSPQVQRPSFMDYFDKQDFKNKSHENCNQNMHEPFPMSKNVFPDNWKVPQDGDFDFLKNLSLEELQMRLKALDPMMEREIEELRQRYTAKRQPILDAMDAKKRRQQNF

[22] = biological target: Tyrosine-protein kinase Lck (Homo sapiens) (UniProt P06239); test: Inhibition of Lck assessed as remaining enzyme activity at 3 uM relative to DMSO; procedure, shortened: as §4
[23] = biological target: Tyrosine-protein kinase SYK (Homo sapiens) (UniProt P43405); test: Inhibition of SYK assessed as remaining enzyme activity at 3 uM relative to DMSO
[24] = biological target: Insulin-like growth factor 1 receptor (Homo sapiens) (UniProt P08069); test: Inhibition of IGF-1R assessed as remaining enzyme activity at 3 uM relative to DMSO; procedure, shortened: as §5
[25] = biological target: Mitogen-activated protein kinase kinase kinase kinase 2 (Homo sapiens) (UniProt Q12851); test: Inhibition of GCK assessed as remaining enzyme activity at 3 uM relative to DMSO; procedure, shortened: as §5
[26] = biological target: 3-phosphoinositide-dependent protein kinase 1 (Homo sapiens) (UniProt O15530); test: Inhibition of PDK1 assessed as remaining enzyme activity at 3 uM relative to DMSO

Activity [1]: 104% | Activity [2]: 67% | Activity [3]: 80% | Activity [4]: 98% | Activity [5]: 8.6% | Activity [6]: 40% | Activity [7]: 49% | Activity [8]: 96% | Activity [9]: 82% | Activity [10]: 86% | Activity [11]: 96% | Activity [12]: 89% | Activity [13]: 78% | Activity [14]: 92% | Activity [15]: 94%
SMILES: COc1ccccc1-n1c(-c2cc(O)ccc2C)cn2c3c(=O)[nH]c(=O)n(C)c3nc12

Activity [16]: 93% | Activity [17]: 92% | Activity [18]: 97% | Activity [19]: 81% | Activity [20]: 103% | Activity [21]: 95% | Activity [22]: 3% | Activity [23]: 94% | Activity [24]: 106% | Activity [25]: 109% | Activity [26]: 109%
SMILES: COc1ccccc1-n1c(-c2ccccc2C)cn2c3c(=O)[nH]c(=O)n(C)c3nc12
